Here are results for two molecules from ChEMBL document CHEMBL4007450, “Development of 1,2,4-Oxadiazoles as Potent and Selective Inhibitors of the Human Deacetylase Sirtuin 2: Structure-Activity Relationship, X-ray Crystal Structure, and Anticancer Activity” (J Med Chem, 2017).

Activity calls are given as the source filed them. The rule behind the calls is not given here.

Experiment [1] deals with T1, NAD-dependent protein deacetylase sirtuin-3, mitochondrial (Homo sapiens) (UniProt Q9NTG7).
T1 sequence (whole entry): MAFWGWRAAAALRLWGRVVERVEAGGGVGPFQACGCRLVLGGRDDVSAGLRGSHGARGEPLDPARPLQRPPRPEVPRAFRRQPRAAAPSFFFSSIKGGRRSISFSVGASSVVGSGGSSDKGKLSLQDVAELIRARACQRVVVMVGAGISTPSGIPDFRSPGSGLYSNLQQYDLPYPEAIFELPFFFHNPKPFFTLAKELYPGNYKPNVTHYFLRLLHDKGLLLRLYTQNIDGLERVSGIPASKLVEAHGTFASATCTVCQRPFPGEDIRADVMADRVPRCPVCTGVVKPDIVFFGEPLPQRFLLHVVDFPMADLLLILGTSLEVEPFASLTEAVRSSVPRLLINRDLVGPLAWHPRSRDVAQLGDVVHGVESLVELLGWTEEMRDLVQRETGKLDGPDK
Nature of the experiment: Inhibition of human SIRT3 (114 to 380 residues) activity expressed in Escherichia coli using AceCS2 peptide as substrate up to 100 uM after 45 mins in presence of NAD+ by pNCA/GDH-based microplate spectrophotometric analysis. In a few lines: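 Same pNCA/GDH-coupled 340 nm NADPH read-out as the Sirt2 assay, using 20 mM Na-phosphate pH 7.8 with 3% DMSO at 20 °C for 45 min. Sirt3 (114-380) was used at 5 µM with AceCS2 peptide TRSGacKVMR as substrate. Inhibitors were tested up to 100 µM.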

Experiment [2] addresses T2, NAD-dependent protein deacetylase sirtuin-2 (Homo sapiens) (UniProt Q8IXJ6).
T2 sequence (whole entry): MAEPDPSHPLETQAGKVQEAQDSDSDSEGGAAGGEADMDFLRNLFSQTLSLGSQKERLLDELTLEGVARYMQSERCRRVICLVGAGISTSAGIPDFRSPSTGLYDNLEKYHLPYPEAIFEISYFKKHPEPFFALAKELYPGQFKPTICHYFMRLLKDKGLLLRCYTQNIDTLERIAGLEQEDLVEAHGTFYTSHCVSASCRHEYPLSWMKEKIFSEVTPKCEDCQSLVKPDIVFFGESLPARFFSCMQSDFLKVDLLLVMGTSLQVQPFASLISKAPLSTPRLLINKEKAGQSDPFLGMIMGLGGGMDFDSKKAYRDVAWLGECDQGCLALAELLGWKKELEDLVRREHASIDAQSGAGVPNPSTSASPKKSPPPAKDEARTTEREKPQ
Nature of the experiment: Inhibition of human N-terminal His6-SUMO-tagged SIRT2 catalytic domain (43 to 356 residues) deacetylase activity expressed in Escherichia coli using alpha-tubulin-acetylLys40 peptide as substrate at 100 uM after 45 mins in presence of NAD+ by pNCA/GDH-based microplate spectrophotometric analysis. In a few lines:
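Continuous coupled assay: Sirt2 product nicotinamide is converted by pNCA/GDH, and NADPH oxidation is read at 340 nm. Compounds were tested at 10 and 100 μM. Background was taken without peptide or NAD+.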

Experiment [3] has as its target T3, NAD-dependent protein deacetylase sirtuin-1 (Homo sapiens) (UniProt Q96EB6).
T3 sequence (whole entry): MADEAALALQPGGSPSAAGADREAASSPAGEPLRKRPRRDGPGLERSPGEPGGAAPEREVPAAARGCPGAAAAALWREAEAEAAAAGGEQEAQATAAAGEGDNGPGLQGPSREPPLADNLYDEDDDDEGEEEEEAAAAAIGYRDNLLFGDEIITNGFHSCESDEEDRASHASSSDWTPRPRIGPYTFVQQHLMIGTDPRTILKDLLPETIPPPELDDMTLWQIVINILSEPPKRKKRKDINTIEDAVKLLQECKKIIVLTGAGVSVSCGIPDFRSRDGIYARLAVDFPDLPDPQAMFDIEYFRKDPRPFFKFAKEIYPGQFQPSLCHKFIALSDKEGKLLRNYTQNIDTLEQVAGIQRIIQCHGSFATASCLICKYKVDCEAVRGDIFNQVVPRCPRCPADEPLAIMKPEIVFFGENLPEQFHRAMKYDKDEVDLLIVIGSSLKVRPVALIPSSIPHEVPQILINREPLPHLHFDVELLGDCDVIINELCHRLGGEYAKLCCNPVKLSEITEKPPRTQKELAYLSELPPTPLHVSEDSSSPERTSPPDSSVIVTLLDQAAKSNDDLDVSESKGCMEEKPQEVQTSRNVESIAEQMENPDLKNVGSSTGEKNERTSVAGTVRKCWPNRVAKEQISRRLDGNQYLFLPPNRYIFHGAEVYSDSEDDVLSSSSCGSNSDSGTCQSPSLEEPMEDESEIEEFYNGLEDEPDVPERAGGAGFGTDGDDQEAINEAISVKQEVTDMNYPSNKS
As to the kind of experiment: Inhibition of human full length SIRT1 activity expressed in Escherichia coli using p53 peptide as substrate up to 100 uM after 45 mins in presence of NAD+ by pNCA/GDH-based microplate spectrophotometric analysis. In a few lines:
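Full-length Sirt1 at 2 µM with p53 peptide RHKacKLMFK as substrate. Activity was measured in the same coupled pNCA/GDH mix as for Sirt2 (α-ketoglutarate, NADPH, Na-phosphate pH 7.8, 3% DMSO), following NADPH oxidation at 340 nm at 20 °C for 45 min. Compounds were tested up to 100 µM.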

The target of experiment [4] is NAD-dependent protein deacylase sirtuin-5, mitochondrial (Homo sapiens) (UniProt Q9NXA8). As to the kind of experiment: Inhibition of human SIRT5 (34 to 302 residues) deacetylase activity expressed in Escherichia coli using Prx1 peptide as substrate up to 100 uM after 45 mins in presence of NAD+ by pNCA/GDH-based microplate spectrophotometric analysis.
NAD-dependent protein deacylase sirtuin-5, mitochondrial (Homo sapiens), sequence (Q9NXA8 37-310 limits assumed): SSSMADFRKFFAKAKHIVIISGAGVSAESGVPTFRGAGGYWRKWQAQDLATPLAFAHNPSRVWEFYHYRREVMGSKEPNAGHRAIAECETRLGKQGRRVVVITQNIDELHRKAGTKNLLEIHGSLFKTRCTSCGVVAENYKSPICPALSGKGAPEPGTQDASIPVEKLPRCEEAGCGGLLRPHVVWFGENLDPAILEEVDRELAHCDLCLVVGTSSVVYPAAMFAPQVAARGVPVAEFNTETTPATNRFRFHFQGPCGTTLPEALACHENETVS
Experiment [5] has as its system U-937. As to the kind of experiment: Effect on cell cycle arrest in human U937 cells at 25 uM after 48 hrs by propidium iodide staining-based FACS analysis. The format is functional.
Experiment [6] relates to U-937. As to the kind of experiment: Induction of apoptosis in human U937 cells assessed as pre-G1 accumulation at 5 to 50 uM after 48 hrs by propidium iodide staining-based FACS analysis. The format is functional, cell-based. The procedure, abridged:
(§1)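 Leukemia cells (U937, NB4, HL-60, K562) were grown in RPMI-1640 with 10% FBS, 2 mM L-glutamine and antibiotics, then treated for 48 h at 5, 10, 25 and 50 μM. 2.5×10^5 cells were stained 30 min in the dark in hypotonic PI buffer (0.1% Triton X-100, 0.1% citrate, 50 µg/mL PI, RNase A). Apoptosis was scored as pre-G1 content by flow cytometry. Duplicates, mean ± SD.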

The test system of experiment [7] is NB-4. Nature of the experiment: Induction of apoptosis in human NB4 cells assessed as pre-G1 accumulation at 5 to 50 uM after 48 hrs by propidium iodide staining-based FACS analysis. Format: functional, cell-based. In a few lines: as §1
A further experiment has as its system K562. As to the kind of experiment: Induction of apoptosis in human K562 cells assessed as pre-G1 accumulation at 5 to 50 uM after 48 hrs by propidium iodide staining-based FACS analysis. Format: functional, cell-based. The procedure, abridged:
as §1
On the technique in general: In flow cytometry, cells or beads pass a laser one at a time.

The next experiment relates to HL-60. Nature of the experiment: Induction of apoptosis in human HL60 cells assessed as pre-G1 accumulation at 5 to 50 uM after 48 hrs by propidium iodide staining-based FACS analysis. The format is functional, cell-based. In a few lines: as §1
For experiment [8], the system named is MDA-MB-231. Nature of the experiment: Induction of apoptosis in human MDA-MB-231 cells assessed as pre-G1 accumulation at 5 to 50 uM after 48 hrs by propidium iodide staining-based FACS analysis. The format is functional, cell-based. The procedure, abridged:
(§2)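 MDA-MB-231 breast cancer cells were grown in DMEM with 10% FBS, 2 mM L-glutamine and antibiotics, then exposed for 48 h at 5, 10, 25 or 50 μM. 2.5×10^5 cells were stained in hypotonic buffer with 50 µg/mL PI, 0.1% Triton X-100, 0.1% citrate and RNase A for 30 min in the dark. Pre-G1 fraction was measured by flow cytometry. Biological duplicates, mean ± SD.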

In experiment [9] the target is T4, NAD-dependent protein deacetylase sirtuin-2 (Homo sapiens, UniProt Q8IXJ6).
T4 sequence (Q8IXJ6 whole entry): T2 sequence (whole entry)

Experiment [10] concerns the target NAD-dependent protein deacylase sirtuin-5, mitochondrial (Homo sapiens) (UniProt Q9NXA8). As to the kind of experiment: Inhibition of human SIRT5 (34 to 302 residues) desuccinylase activity expressed in Escherichia coli using peptide as substrate up to 100 uM after 45 mins in presence of NAD+ by pNCA/GDH-based microplate spectrophotometric analysis.
The subject of experiment [11] is U-937. Nature of the experiment: Induction of apoptosis in human U937 cells assessed as pre-G1 accumulation at 25 uM after 48 hrs by propidium iodide staining-based FACS analysis. The format is functional. The procedure, abridged:
as §1

Experiment [12] relates to NB-4. As to the kind of experiment: Induction of apoptosis in human NB4 cells assessed as pre-G1 accumulation at 50 uM after 48 hrs by propidium iodide staining-based FACS analysis. The format is functional. The procedure, abridged:
as §1

Experiment [13] has as its system MDA-MB-231. Nature of the experiment: Induction of apoptosis in human MDA-MB-231 cells assessed as pre-G1 accumulation at 50 uM after 48 hrs by propidium iodide staining-based FACS analysis. The format is functional. The procedure, abridged:
as §2

In the case of `Clc1ccc(-c2noc(CCCBr)n2)cc1`, the inhibition result in [1], in [3], in experiment [4] and in experiment [10] was “inactive” throughout. Also, the inhibition entry in experiment [2] is “Active”. For the same molecule, the result in the experiment with U-937 [5], in the experiment on U-937 [6], with NB-4 [7], with K562, in the experiment with HL-60 and with MDA-MB-231 [8] was inactive. Further, in experiment [9], inhibition was half-maximal at 2.5 µM (IC50).
Turning to `Fc1ccc(-c2noc(CCCBr)n2)cc1`, the Activity is on record as 11.1 - 37.1% in the experiment with U-937 [11], 30 - 40% with NB-4 [12] and 30 - 40% in the experiment on MDA-MB-231 [13]. The IC50 (in general, the point on the concentration scale where inhibition reaches its midpoint) in [9] is 19.8 µM.
